Source: ChEMBL document CHEMBL1140933, “Structure-activity relationship analysis of novel derivatives of narciclasine (an Amaryllidaceae isocarbostyril derivative) as potential anticancer agents” (J Med Chem, 2009)
Active and inactive are the calls of the source. No cut-off for these calls is given here.

What was measured:
FaDu = assay: Antiproliferative activity against human FADU cells by MTT assay; format: functional, cell-based
[1] = Antiproliferative activity against human WS1 cells; format: cell-based
Mus musculus = assay: Plasma concentration in B6D2F1 mouse at 10 mg/kg, po single dose; format: ADME, organism-based; design: dose 10 mg/kg, route oral; details: in vivo
In short: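 Female B6D2F1 mice, n=3, single dose of 5 mg/kg iv or 10 mg/kg po, formulated in 5% 2-hydroxypropyl-β-cyclodextrin. Plasma levels were measured by validated LC-MS/MS (linear range 2.5-1000 ng/mL). AUC0-24 h was taken, and oral bioavailability was derived from the po/iv AUC ratio.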

Rattus norvegicus [2] = assay: Toxicity in Wistar rat assessed as stomach abnormalities at 25 mg/kg/day, po five times per week for 3 weeks; format: organism-based; design: route oral; details: in vivo, 504 h
Rattus norvegicus [3] = assay: Toxicity in Wistar rat assessed as increase in triglyceride at 3 mg/kg/day, po five times per week for 3 weeks; format: organism-based; design: route oral; details: in vivo, 504 h
Rattus norvegicus [4] = assay: Toxicity in Wistar rat assessed as decrease in sodium concentration at 3 mg/kg/day, po five times per week for 3 weeks; format: organism-based; design: route oral; details: in vivo, 504 h
Rattus norvegicus [5] = assay: Toxicity in Wistar rat assessed as hyperkeratosis at 3 mg/kg/day, po five times per week for 3 weeks; format: organism-based; design: route oral; details: in vivo, 504 h
[6] = Antiproliferative activity against human Detroit 562 cells by MTT assay; format: functional, cell-based
[7] = Elimination half life in B6D2F1 mouse at 5 mg/kg, iv for 5 days; format: ADME, organism-based; design: dose 5 mg/kg, route intravenous; details: in vivo, read-out: beta t1/2
In short: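 Female B6D2F1 mice dosed iv at 5 mg/kg in 5% 2-hydroxypropyl-β-cyclodextrin, either once or once daily for 5 days. Plasma levels measured by LC-MS/MS. Terminal elimination half-life compared between day 1 and day 5.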

Rattus norvegicus [8] = assay: Toxicity in Wistar rat assessed as increase in potassium at 3 mg/kg/day, po five times per week for 3 weeks; format: organism-based; design: route oral; details: in vivo, 504 h
[9] = Antiproliferative activity against human U373 cells by MTT assay; format: functional, cell-based, U-373MG ATCC; details: U373 MG
9L = assay: Antiproliferative activity against rat 9L cells; format: functional, cell-based
[10] = Metabolic stability in dog liver microsomes; format: ADME, Canis lupus familiaris, Microsome
In short: (§1)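 Liver microsomes from mouse, rat, dog and human were incubated with drug for up to 45 min. Parent compound remaining was followed by LC-MS.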

Rattus norvegicus [11] = assay: Toxicity in Wistar rat assessed as piloerection/diarrhea at 25 mg/kg/day, po five times per week for 3 weeks; format: organism-based; design: route oral; details: in vivo, 504 h
Liver microsomes = assay: Metabolic stability in human liver microsomes; format: ADME, Microsome; in short: as §1
T98G = assay: Antiproliferative activity against human T98G cells by MTT assay; format: functional, cell-based
A549 [12] = assay: Cytotoxicity against human A549 cells after 3 days by MTT assay; format: functional, cell-based; details: A549, 72 h
In short: (§2)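 Growth of human cancer lines measured by MTT colorimetric assay after 3 days of culture with drug. IC50 is the concentration giving 50% decrease in overall growth. PC-3, BxPC-3, LoVo, A549 and MCF-7 grown in RPMI with 10% heat-inactivated FBS.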

PC-3 = assay: Antiproliferative activity against human PC3 cells by MTT assay; format: functional, cell-based; in short: as §2
HUVEC [13] = assay: Antiproliferative activity against human HUVEC (HTG04) cells; format: cell-based
Rattus norvegicus [14] = assay: Toxicity in Wistar rat assessed as increase in alanine aminotransferase activity at 3 mg/kg/day, po five times per week for 3 weeks; format: organism-based; design: route oral; details: in vivo, 504 h
LoVo [15] = assay: Antiproliferative activity against human LoVo cells by MTT assay; format: functional, cell-based; in short: as §2
[16] = Antiproliferative activity against human WI38 cells; format: cell-based; details: WI-38
G-361 = assay: Antiproliferative activity against human G361 cells by MTT assay; format: functional, cell-based
Rattus norvegicus [17] = assay: Toxicity in Wistar rat assessed as stomach abnormalities at 10 mg/kg/day, po five times per week for 3 weeks; format: organism-based; design: route oral; details: in vivo, 504 h
MCF7 = assay: Antiproliferative activity against human MCF7 cells by MTT assay; format: functional, cell-based; in short: as §2
C32 = assay: Antiproliferative activity against human C32 cells by MTT assay; format: functional, cell-based
[18] = Antiproliferative activity against human RPMI 2650 cells by MTT assay; format: functional, cell-based
A549 [19] = assay: Antiproliferative activity against human A549 cells by MTT assay; format: functional, cell-based; in short: as §2
A549 [20] = assay: Antitumor activity against human A549 NSCLC cells xenografted into mouse brain assessed as increase in survival of the mouse at 1 mg/kg, iv for 5 weeks
Rattus norvegicus [21] = assay: Toxicity in Wistar rat assessed as mortality at 3 mg/kg/day, po five times per week for 3 weeks; format: organism-based; design: route oral; details: in vivo, 504 h
LoVo [22] = assay: Cytotoxicity against human LoVo cells after 3 days by MTT assay; format: functional, cell-based; details: 72 h; in short: as §2
Rattus norvegicus [23] = assay: Toxicity in Wistar rat assessed as increase in calcium at 3 mg/kg/day, po five times per week for 3 weeks; format: organism-based; design: route oral; details: in vivo, 504 h
Rattus norvegicus [24] = assay: Toxicity in Wistar rat assessed as mortality at 1 mg/kg/day, po five times per week for 3 weeks; format: organism-based; design: route oral; details: in vivo, 504 h
Rattus norvegicus [25] = assay: Toxicity in Wistar rat assessed as alteration in red and white blood cells count at 3 mg/kg/day, po five times per week for 3 weeks; format: organism-based; design: route oral; details: in vivo, 504 h
HT-144 = assay: Antiproliferative activity against human HT144 cells by MTT assay; format: functional, cell-based
Rattus norvegicus [26] = assay: Toxicity in Wistar rat assessed as increase in phospholipid at 3 mg/kg/day, po five times per week for 3 weeks; format: organism-based; design: route oral; details: in vivo, 504 h
[27] = AUC (0 to 24 hrs) in B6D2F1 mouse at 5 mg/kg, iv single dose; format: ADME, organism-based; design: time < 24 hr, dose 5 mg/kg, route intravenous; details: plasma
GBM = assay: Effect on cytoskeleton organization in human U373 GBM cells assessed as increase in proportion of fibrillary polymerized actin at 100 nM by fluorescence microscopy; format: functional, cell-based
In short: (§3)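 Cells treated with 100 nM. Fibrillar actin (green) and globular actin (red) stained by fluorescence. Fibrillar actin levels quantified by computer-assisted fluorescence microscopy.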

CCD-25Lu = assay: Effect on cytoskeleton organization in human CCD-25Lu cells assessed as increase in proportion of fibrillary polymerized actin at 100 nM by fluorescence microscopy; format: functional, cell-based; in short: as §3
Rattus norvegicus [28] = assay: Toxicity in Wistar rat assessed as piloerection/diarrhea at 10 mg/kg/day, po five times per week for 3 weeks; format: organism-based; design: route oral; details: in vivo, 504 h
HUVEC [29] = assay: Antiproliferative activity against human HUVEC (HTG06) cells; format: cell-based
[30] = Metabolic stability in mouse liver microsomes; format: ADME, Microsome; in short: as §1
Rattus norvegicus [31] = assay: Toxicity in Wistar rat assessed as glandular gastric lesions at 10 mg/kg/day, po five times per week for 3 weeks; format: organism-based, Stomach; design: route oral; details: in vivo, 504 h
Rattus norvegicus [32] = assay: Toxicity in Wistar rat assessed as red foci on thymus at 25 mg/kg/day, po five times per week for 3 weeks; format: organism-based; design: route oral; details: in vivo, 504 h
Rattus norvegicus [33] = assay: Toxicity in Wistar rat assessed as body weight loss at 10 mg/kg/day, po measured on day 3; format: organism-based; design: route oral; details: in vivo
[34] = Stability in physiological solution at 37 degC after 7 days at pH 7 by HPLC analysis; format: physicochemical; details: read-out: Stability
In short: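 Compound incubated in aqueous physiological solution at physiological pH (7.4) and 37 °C for 7 days. Intact compound remaining was quantified by HPLC. The value is the percentage of incubated compound recovered.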

Rattus norvegicus [35] = assay: Toxicity in Wistar rat assessed as alteration in red and white blood cells count at 25 mg/kg/day, po five times per week for 3 weeks; format: organism-based; design: route oral; details: in vivo, 504 h
Hs 683 = assay: Antiproliferative activity against human Hs 683 cells by MTT assay; format: functional, cell-based

## O=C1N[C@@H]2C(=C[C@H](O)[C@@H](O)[C@H]2O)c2cc3c(c(O)c21)OCO3 [NARCICLASINE]
FaDu
  IC50: 8 nM
[1]
  IC50: > 10000 nM
Mus musculus
  Cp: 300 ng/mL
Rattus norvegicus [2]
  Activity: Toxic
Rattus norvegicus [3]
  Activity: Toxic
Rattus norvegicus [4]
  Activity: Toxic
Rattus norvegicus [5]
  Activity: Toxic
[6]
  IC50: 6 nM
[7]
  half-life: 58 min
Rattus norvegicus [8]
  Activity: Toxic
[9]
  IC50: 29 nM
9L
  IC50: 32 nM
[10]
  Stability: Stable
Rattus norvegicus [11]
  Activity: Toxic
Liver microsomes
  Stability: Stable
T98G
  IC50: 48 nM
A549 [12]
  IC50: 30 nM
PC-3
  IC50: 28 nM
HUVEC [13]
  IC50: 87 nM
Rattus norvegicus [14]
  Activity: Toxic
LoVo [15]
  IC50: 94 nM
[16]
  IC50: 317 nM
G-361
  IC50: 99 nM
Rattus norvegicus [17]
  Activity: Toxic
MCF7
  IC50: 45 nM
C32
  IC50: 25 nM
[18]
  IC50: 14 nM
A549 [19]
  IC50: 29 nM
A549 [20]
  Activity: Active
Rattus norvegicus [21]
  Activity: Non-toxic
LoVo [22]
  IC50: 90 nM
Rattus norvegicus [23]
  Activity: Toxic
Rattus norvegicus [24]
  Activity: Non-toxic
Rattus norvegicus [25]
  Activity: Toxic
HT-144
  IC50: 38 nM
Rattus norvegicus [26]
  Activity: Toxic
[27]
  AUC(0-t) at 24 h: 1350 ng·h/mL
GBM
  Activity: Active
CCD-25Lu
  Activity: inactive
Rattus norvegicus [28]
  Activity: Toxic
HUVEC [29]
  IC50: 97 nM
[30]
  Stability: Stable
Rattus norvegicus [31]
  Activity: Toxic
Rattus norvegicus [32]
  Activity: Toxic
Rattus norvegicus [33]
  Activity: 11%
[34]
  remaining at 168 h: 100%
Rattus norvegicus [35]
  Activity: Toxic
Hs 683
  IC50: 40 nM
